{"data": "Published values of several laboratories", "cell line": "CAKI-1", "read-out": "cell growth or viability", "note": "Protocols differ between the studies behind these lines."}
{"Compound": "COc1ccc(C(=O)/C=C/c2cccc(Cl)c2Cl)cc1S(N)(=O)=O", "method": "SRB", "concentration": "10 µM", "quantity": "inhibition", "value": "106%"}
{"Compound": "COc1cc(Nc2nccc(-c3cnn4nc(OC)ccc34)n2)cc(C(F)(F)F)c1", "method": "ATP luminescence", "quantity": "IC50", "value": "310 nM"}
{"Compound": "O=C1Nc2ccccc2C1=NNc1nnc2n1N=C(c1ccccc1)CS2", "method": "SRB", "concentration": "10 µM", "quantity": "inhibition", "value": "21%"}
{"Compound": "Cc1cc(C)n(C(=S)[S][Au][PH](CCCCCC[PH]([Au][S]C(=S)n2nc(C)cc2C)(c2ccccc2)c2ccccc2)(c2ccccc2)c2ccccc2)n1", "quantity": "GI50", "value": "2160 nM"}
{"Compound": "[Cl-].[Cl-].[Ti+4].c1cc[cH-]c1.c1cc[cH-]c1", "method": "XTT", "time": "24 h", "quantity": "IC50", "value": "> 200000 nM"}
{"Compound": "CC(C)C[C@H](NC(=O)[C@H](Cc1ccccc1)NC(=O)c1cnccn1)B(O)O", "method": "ATP luminescence", "quantity": "IC50", "value": "10 nM"}
{"Compound": "COc1ccc(C(=O)/C=C/c2cc3c(cc2Br)OCO3)cc1S(N)(=O)=O", "method": "SRB", "time": "48 h", "quantity": "GI50", "value": "4600 nM"}
{"Compound": "COc1ccc(-c2ccc(-c3ccc(C(=N)N)nc3)s2)cc1Cl", "quantity": "GI50", "value": "1740 nM"}
{"Compound": "CC(=O)OC[C@H]1O[C@@H]([S-])[C@H](OC(C)=O)[C@@H](OC(C)=O)[C@@H]1OC(C)=O.CCP(CC)CC.[Au+]", "method": "resazurin", "quantity": "IC50", "value": "2290 nM"}
{"Compound": "S=C([S][Au-][P+](CCCCCC[P+]([Au-][S]C(=S)n1cccn1)(c1ccccc1)c1ccccc1)(c1ccccc1)c1ccccc1)n1cccn1", "quantity": "GI50", "value": "7150 nM"}
{"Compound": "COc1ccc(-c2ccc(-c3ccc(C(=N)N)nc3)s2)cc1", "quantity": "GI50", "value": "1640 nM"}
